INS-1E GSIS act – GLuc luminescence reporter in INS-1E cells, primary screen for activators of glucose-dependent secretion of insulin; INS-1E GLuc reporter insulin secretion, 2-3 h; activation, % at 16.6 µM; 0.61% of 370,000 active; AID 743287;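 active means lowest replicate activation of at least 40%, so every replicate reaches that level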;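 further: 0% = median of neutral control wells and 100% = median of IBMX positive control wells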
Ecoli rRNA inh – inhibitors of bacterial rRNA selective over humanized ribosomes; 1.6% of 350,000 active; GFP signal change (wild-type ribosome), % (test concentration not listed); AID 720706; E. coli WT GFP vs humanized-ribosome RFP mutants, fluorescence, 24 h; hits give low values; DMSO median 0, no signal -100;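 active means significant combined selectivity score with lowered wild-type GFP, culture density cut under 30%, mutant RFP and density less affected; inactive means any of these conditions unmet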
RAD52 anneal inh – blocks human RAD52 DNA annealing | P43351 | recombinant RAD52 DNA annealing, FRET fluorescence | inhibition, % at 18.7 µM | 0.46% of 360,000 active;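 active means every replicate showing at least 50% inhibition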
Target sequence (P43351 whole entry, looked up): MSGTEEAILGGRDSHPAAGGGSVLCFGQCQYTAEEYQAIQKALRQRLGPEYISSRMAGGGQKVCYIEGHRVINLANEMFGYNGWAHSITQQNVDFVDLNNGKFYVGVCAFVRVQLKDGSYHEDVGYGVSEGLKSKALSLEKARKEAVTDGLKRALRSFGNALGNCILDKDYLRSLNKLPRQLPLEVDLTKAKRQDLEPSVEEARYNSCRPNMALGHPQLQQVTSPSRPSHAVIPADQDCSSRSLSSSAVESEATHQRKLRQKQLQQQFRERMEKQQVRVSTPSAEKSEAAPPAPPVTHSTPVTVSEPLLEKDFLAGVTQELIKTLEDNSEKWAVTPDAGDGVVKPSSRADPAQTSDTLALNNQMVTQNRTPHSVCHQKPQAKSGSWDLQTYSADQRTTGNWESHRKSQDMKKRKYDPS
RAD54 branch – inhibitors of human RAD54 branch migration | RAD54 Holliday junction branch migration, FAM/BHQ fluorescence | Q92698 | 0.14% of 360,000 active | inhibition, % at 10.4 µM;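 active means mean normalized replicate activity at least 40 and at least half of replicates scoring 40 or more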;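 further: 0% = median of neutral control wells and 100% = median of positive control wells; inhibitors cause a drop in the FAM fluorescence signal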
E-sel inducer – E-selectin induction on HUVECs; P16581; HUVEC E-selectin immunofluorescence imaging; normalized: neutral wells 0, TNF-alpha wells 100; activation, % at 7.58 µM; 0.37% of 260,000 active;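 active means mean E-selectin-positive cell signal at least 10% of the positive control, reached in at least 60% of replicates, without over 20% cell loss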
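Assay system: HUVEC, human umbilical vein endothelial cells / Amount: 3,000 HUVEC/well / Controls: TNF-alpha positive control, DMSO neutral control / Compound dosing: single concentration / Medium: EGM-2 over gelatin coat / Evaluation: percent E-selectin-positive cells / Signal: immunofluorescence imaging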
AF4-AF9 inh – blocks AF4 peptide binding to human AF9; 0.47% of 350,000 active; AlphaScreen, biotin-AF4 peptide binding to FLAG-AF9; P42568; inhibition, % at 10 µM;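 active means every replicate reaching a set inhibition limit, whatever the replicate mean, cut at about 25% in these data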;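 further: 0% = plate neutral control median and 100% = total signal loss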
Active calls of the source: *; u = inconclusive; x = no result shown. A selection: hits, their analogues and other compounds. The true share with any hit is near 2.6%.

SMILES	INS-1E GSIS act	Ecoli rRNA inh	RAD52 anneal inh	RAD54 branch	E-sel inducer	AF4-AF9 inh
C[C@H](CO)N1C[C@H](C)[C@@H](CN(C)C(=O)Nc2ccc3c(c2)OCO3)Oc2ccc(NC(=O)CCCCCC(=O)Nc3ccccc3N)cc2CC1=O	-4.7	1.9	4.6	0.3	-13.9	2.1
CC(C)C(=O)NC(c1cccc([N+](=O)[O-])c1)c1ccc2cccnc2c1O (centres undefined)	-1.8	-0.4	-6.4	4.5	0.1	u
O=C(NCc1n[nH]c(=S)n1-c1ccccc1)c1cccs1	-4.2	15.1	2.1	-21.0	x	0.6
COC(=O)CSc1nc2ncccc2[nH]1	x	x	x	-1.0	x	x
O=C(O)CN1C(=O)/C(=C\c2cc(Br)ccc2OCc2ccc(F)cc2)SC1=S	6.1	-27.0	-28.7	-3.9	0.0	-6.7
O=S(=O)(Nc1cccc(Oc2cnccn2)c1)c1ccc(F)cc1	12.0	3.3	-12.4	-2.2	40.1*	-1.2
O=[N+]([O-])c1ccccc1N/N=C1\CC2CC=CC12 (centres undefined)	6.6	-28.7*	-1.6	x	1.5	4.6
CC(C)CC(=O)Nc1nnc(SCC(=O)NC2CCCC2)s1	120.9*	13.6	-4.6	-4.7	-0.2	-1.4
CC(=O)c1sc(NC(=O)c2c(F)cccc2F)nc1-c1ccccc1	-20.2	-10.4	-15.0	1.3	x	-0.1
COc1ccc2nc(SCC(=O)NCCc3ccccc3)[nH]c2c1	-23.2	-24.4*	-6.3	x	x	-2.0
COc1ccccc1C#Cc1cnc2c(c1)C(=O)N([C@@H](C)CO)C[C@H](C)[C@@H](CN(C)C(C)=O)O2	23.1	-1.0	8.5	-2.6	0.0	-0.8
Cc1cc(=O)[nH]c2ccccc12	x	x	x	3.8	x	x
O=C(/C=C/c1ccc(O)cc1)c1ccc(NC2=C(N3CCCCC3)C(=O)c3ccccc3C2=O)cc1	-14.5	-37.0*	-13.3	-4.4	x	-30.3
Cc1ncc(CN2CCCC(C(=O)Nc3ccc(-c4ccco4)cc3)C2)cn1 (centres undefined)	1.2	3.5	-25.0	-7.9	x	40.0*
COC1=CC(=O)C(OC)=C(OC)C1=O	43.6*	32.4	-1.0	-3.2	0.0	-0.9
CC(=O)Nc1ccc(C=NNC(=O)CCCC(=O)NN=Cc2ccc(NC(C)=O)cc2)cc1	41.5*	7.6	-10.1	-3.6	-0.1	-4.6
COCCCNC(=O)N1c2ccccc2Sc2ccccc21	-4.1	-4.4	-18.5	-0.8	x	5.1
CC1=CC(c2ccccc2)n2nc(NC(=O)CCC(=O)O)nc2N1 (centres undefined)	65.5*	5.2	-4.2	-9.5	-0.3	-11.9
Cc1ccc(S(=O)(=O)N(C)C[C@H]2OCCCC[C@@H](C)Oc3ccc(NS(=O)(=O)c4cn(C)cn4)cc3C(=O)N([C@@H](C)CO)C[C@H]2C)cc1	-24.2	-3.8	-21.4	-1.5	x	2.8
CC(=O)N1[C@@H]2c3ccc(C4=CCCC4)c(=O)n3C[C@H]1[C@H](CO)[C@H]2C(=O)NCC1CC1	6.5	0.6	-13.5	x	-0.2	-14.5
Cc1ccc(S(=O)(=O)NCc2ccc3c(c2)cc(C)n3C)cc1	16.4	1.1	-3.7	1.9	63.4*	8.4
CNC[C@@H]1OCCCC[C@H](C)Oc2ccc(NC(=O)NC3CCCCC3)cc2C(=O)N([C@@H](C)CO)C[C@H]1C	16.7	5.1	x	x	-0.3	x
COc1ccccc1CN1C[C@@H]2N[C@H](C1)C2c1ccc(/C=C/c2ccccc2)cc1 (some centres undefined)	-20.9	-56.7	68.0*	x	-0.2	29.9*
COc1ccccc1-c1ccc(SCc2ccccc2)nn1	-2.9	-33.4*	-6.0	x	x	-1.6
CC(=O)N(C)C[C@H]1Oc2c(N)cccc2C(=O)N(C)C[C@H]1C	-1.5	1.8	x	x	x	x
C[C@@H]1CN([C@@H](C)CO)C(=O)c2cc(NC(=O)Nc3ccccc3)ccc2O[C@H]1CN(C)Cc1ccc(-c2ccccc2)cc1	0.3	-1.4	-33.9	-1.0	-0.1	0.5
CCS(=O)(=O)N1[C@H](C#N)[C@H](c2ccc(C#Cc3ccccc3F)cc2)[C@@H]1CO	-13.8	-49.9	14.6	0.1	0.9	0.0
Cc1nc(N2CCCCC2)sc1C(=O)c1ccc(SCCO)c([N+](=O)[O-])c1	20.1	-20.2*	-18.1	5.5	1.3	14.0
CCCOC(=O)C[N+](C)(C)CCOC1CC2CCC1(C)C2(C)C (centres undefined)	-6.0	-47.3*	4.3	x	-0.7	-43.7
CN(C)CC#Cc1ccc([C@@H]2[C@H]3CN(C(=O)CN(C)C)CCCCN3[C@H]2CO)cc1	19.1	5.1	61.9*	-10.1	-0.4	-0.6
